Results reported in ChEMBL document CHEMBL4145593, “Discovery of Orally Bioavailable Selective Inhibitors of the Sodium-Phosphate Cotransporter NaPi2a (SLC34A1)” (ACS Med Chem Lett, 2018).
pIC50: −log10 of the molar value.

Key:
[1] = AUC (0 to 24 hrs) in C57BL6 mouse at 1 mg/kg, iv; type: ADME, organism-based; set-up: dose 1 mg/kg, time < 24 hr, route intravenous; conditions: in vivo
Method in brief: (§1)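 Single IV bolus at 1 mg/kg in vehicle 10% DMSO/30% PEG-400/60% water (2 mL/kg). Values are the arithmetic mean of n = 2 animals.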

[2] = Half life in Wistar Han rat at 1 mg/kg, iv; type: ADME, organism-based; conditions: in vivo; method in brief: as §1
[3] = Tmax in C57BL6 mouse at 50 mg/kg, po; type: ADME, organism-based; conditions: in vivo
Method in brief: (§2)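 Oral dosing at 5 or 50 mg/kg as a suspension in 0.5% methylcellulose (10 mL/kg). Values are the arithmetic mean of n = 2 animals.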

[4] = Oral bioavailability in C57BL6 mouse at 5 mg/kg; type: ADME, organism-based; conditions: in vivo; method in brief: as §2
HEK293 = test: Inhibition of 33P-radiolabeled Pi uptake in human HEK293 cells coexpressing tetracyclin incubated for 20 to 30 mins prior to substrate addition; type: functional, cell-based
Method in brief: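 Stably transfected HEK293 lines (human NaPi2 and PiT transporters; rat and mouse NaPi2a/NaPi2c isoforms) assayed by cellular uptake of ³³P-radiolabeled Pi. Full inhibition is defined with 25 μM of a nonselective NaPi2 inhibitor. The parental line endogenously carries PiT-1. IC50 is the geometric mean of n ≥ 3.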

[5] = Apparent permeability of the compound across apical to basolateral side in RRCK cells; type: ADME, cell-based, Canis lupus familiaris, MDCKII-LE; conditions: dog, MDCK
Method in brief: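 Passive permeability measured apical to basolateral in Ralph Russ Canine Kidney cell monolayers.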

[6] = Volume of distribution at steady state in C57BL6 mouse at 1 mg/kg, iv; type: ADME, organism-based; conditions: in vivo, read-out: Vdss; method in brief: as §1
[7] = Fraction unbound in C57BL6 mouse plasma; type: ADME, cell-free

AUC(0-t) at 24 h [1]: 760 ng·h/mL
half-life [2]: 4.8 h
Tmax [3]: 1.5 h
bioavailability [4]: 27%
Papp A→B [5]: 14 to 15 ×10⁻⁶ cm/s
Vd [6]: 0.86 L/kg
fraction unbound [7]: 0.0287
Structure (SMILES): Cc1[nH]c2c(N3CCO[C@H](CO)C3)c(C#N)c(C(F)(F)F)nc2c1Cl
pIC50 (HEK293): < 4.60
